From ChEMBL document CHEMBL1221394, “Anti-AIDS agents 79. Design, synthesis, molecular modeling and structure-activity relationships of novel dicamphanoyl-2',2'-dimethyldihydropyranochromone (DCP) analogs as potent anti-HIV agents” (Bioorg Med Chem, 2010) come the findings set out here.

By EC50 is commonly meant the midpoint of the concentration-response curve. The low end stands for higher potency in that assay, the high end for lower potency in that assay. By IC50 is commonly meant the midpoint of a concentration-inhibition curve. A high value points to weaker potency. The solubility is the concentration that dissolves in the medium under given conditions.

≈ marks a conversion by molar mass, not a printed value.

The nature of series [1]: Therapeutic index, ratio of IC50 for human TZM-b1 cells to EC50 for HIV1 RTMDR1. The class given is cell-based. The following applies: read-out: TI. An outline of the steps:
(§1)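 Cytotoxicity was measured with the CytoTox-Glo kit following the manufacturer's instructions. Antiviral EC50 came from the single-round TZM-bl luciferase assay: 200 TCID50 virus, eight 4-fold sample dilutions, 48 h, and 50% RLU reduction versus virus control after background subtraction.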

The subject of series [2] is Human immunodeficiency virus 1. Description: Antiviral activity against HIV1 RTMDR1 in human TZM-b1 cells after 48 hrs by luciferase reporter gene assay. The class given is functional, organism-based. The following applies: Human immunodeficiency virus 1, RTMDR1, TZM-b1, 48 h. In short, it runs like this: (§2)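 Single-round infection of TZM-bl cells with 200 TCID50 virus mixed with test sample at eight 4-fold serial dilutions. Incubated 48 h, then luciferase reagent was added and luminescence read. IC50 is the concentration giving 50% reduction in RLU versus virus-control wells, after subtracting background RLU.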
For orientation: Reporter assays use an easily measured gene product as a stand-in for the process of interest.

Series [3] can be described thus: Therapeutic index, ratio of IC50 for human TZM-b1 cells to EC50 for HIV1 NL4-3. The class given is cell-based. The following applies: read-out: TI. In short, it runs like this: as §1
Series [4] is described as follows: Cytotoxicity against human TZM-b1 cells. The class given is cell-based. An outline of the steps: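 Cytotoxicity in TZM-bl cells read with the CytoTox-Glo luminescent assay, run according to the kit instructions.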
For series [5], the system named is Human immunodeficiency virus 1. Kind of series: Antiviral activity against wild type HIV1 NL4-3 in human TZM-b1 cells after 48 hrs by luciferase reporter gene assay. The format is functional, organism-based. The following applies: Human immunodeficiency virus 1, NL4-3, TZM-b1, 48 h. In short, it runs like this:
as §2

A short description of series [6]: Solubility of the compound in water after 1 hr. The format is physicochemical. In short, it runs like this: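 Excess solid compound was added to HPLC-grade water and sonicated in an ultrasonic bath at room temperature for 1 h. Undissolved solid was removed with a PTFE syringe filter. Dissolved concentration was quantified by HPLC on a C18 column (2.1 mm × 100 mm) at a flow rate of 200 μL/min.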

For series [7], the system named is Human immunodeficiency virus 1. Description: Antiviral activity against HIV1 3B infected in human H9 cells. The format is functional, organism-based. The following applies: Human immunodeficiency virus 1, 3B.
The nature of series [8]: Therapeutic index, ratio of CC50 for human H9 cells to EC50 for HIV1 3B. The format is cell-based. To be noted: read-out: TI.

Turning to `Cc1cc(=O)c2ccc3c(c2o1)[C@@H](OC(=O)[C@@]12CC[C@@](C)(C(=O)O1)C2(C)C)[C@@H](OC(=O)[C@@]12CC[C@@](C)(C(=O)O1)C2(C)C)C(C)(C)O3`, the selectivity ratio in series [1] was 58; in series [3], 110. The EC50 amounted to 190 nM in series [2] and 100 nM in series [5]. Further, in series [4], half-maximal inhibition (IC50) required 11000 nM.
In the same order, the values of `Cc1oc2c3c(ccc2c(=O)c1I)OC(C)(C)[C@H](OC(=O)[C@@]12CC[C@@](C)(C(=O)O1)C2(C)C)[C@@H]3OC(=O)[C@@]12CC[C@@](C)(C(=O)O1)C2(C)C` are 8, 18, 1600 nM, 730 nM and 13000 nM.
On to `Cc1cc(=O)c2c(C)cc3c(c2o1)[C@@H](OC(=O)[C@@]12CC[C@@](C)(C(=O)O1)C2(C)C)[C@@H](OC(=O)[C@@]12CC[C@@](C)(C(=O)O1)C2(C)C)C(C)(C)O3`, for which the selectivity ratio was found to be 310 in series [1] and 420 in series [3]. Further, the solubility at 1 h in series [6] (water) came to 5.2 µg/mL (≈ 7.99 µM). Further, the figures for the EC50 in series [2] and in series [5] were 49 nM and 36 nM, respectively. The IC50 in series [4] came out at 15000 nM.
As to `Cc1oc2c3c(cc(C)c2c(=O)c1Br)OC(C)(C)[C@H](OC(=O)[C@@]12CC[C@@](C)(C(=O)O1)C2(C)C)[C@@H]3OC(=O)[C@@]12CC[C@@](C)(C(=O)O1)C2(C)C`, the selectivity ratio in series [1] was above 15; in series [3] it was above 24. Moreover, the EC50 in series [2] stood at 910 nM; in series [5], 590 nM. The same compound yielded a half-maximal inhibitory concentration (IC50) in series [4] above 14000 nM.
For the compound `CCc1oc2c3c(ccc2c(=O)c1C#N)OC(C)(C)[C@H](OC(=O)[C@@]12CC[C@@](C)(C(=O)O1)C2(C)C)[C@@H]3OC(=O)[C@@]12CC[C@@](C)(C(=O)O1)C2(C)C`, the figures for the selectivity ratio in series [1] and in series [3] were above 37 and above 54, respectively. Besides, the results for the EC50 in series [2] and in series [5] were 790 nM and 550 nM, respectively. Also, in series [4], the IC50 is above 30000 nM.
In the same order, the values of `Cc1cc(=O)c2c(CBr)cc3c(c2o1)[C@@H](OC(=O)[C@@]12CC[C@@](C)(C(=O)O1)C2(C)C)[C@@H](OC(=O)[C@@]12CC[C@@](C)(C(=O)O1)C2(C)C)C(C)(C)O3` are 7.4, 11, 1200 nM, 810 nM and 8900 nM.
As to `Cc1oc2c3c(ccc2c(=O)c1Br)OC(C)(C)[C@H](OC(=O)[C@@]12CC[C@@](C)(C(=O)O1)C2(C)C)[C@@H]3OC(=O)[C@@]12CC[C@@](C)(C(=O)O1)C2(C)C`, the selectivity ratio in series [1] and in series [3] was 14 throughout. Moreover, the concentration for a half-maximal effect (EC50) in series [2] is 570 nM; in series [5], 550 nM. The same compound came in with an IC50 in series [4] of 7700 nM.
`Cc1oc2c3c(c(Br)c(C)c2c(=O)c1Br)OC(C)(C)[C@H](OC(=O)[C@@]12CC[C@@](C)(C(=O)O1)C2(C)C)[C@@H]3OC(=O)[C@@]12CC[C@@](C)(C(=O)O1)C2(C)C`: the EC50 in series [2] was above 12000 nM; in series [5], 10000 nM. Besides, the selectivity ratio in series [3] was above 1.2. The compound also came in with an IC50 in series [4] above 12000 nM.
As to `CCc1oc2c3c(ccc2c(=O)c1Br)OC(C)(C)[C@H](OC(=O)[C@@]12CC[C@@](C)(C(=O)O1)C2(C)C)[C@@H]3OC(=O)[C@@]12CC[C@@](C)(C(=O)O1)C2(C)C`, the results for the selectivity ratio in series [1] and in series [3] were above 28 and above 24, respectively. Further, the figures for the EC50 in series [2] and in series [5] were 990 nM and 1100 nM, respectively. This compound also yielded an IC50 in series [4] above 27000 nM.
Consider `CC1(C)Oc2ccc3ccc(=O)oc3c2[C@@H](OC(=O)C23CCC(C)(C(=O)O2)C3(C)C)[C@H]1OC(=O)C12CCC(C)(C(=O)O1)C2(C)C` (stereo partly specified), for which, in series [7], the EC50 stood at 49 nM. In series [8], the selectivity ratio stood at 328.
Take `Cc1c(C#N)oc2c3c(ccc2c1=O)OC(C)(C)[C@H](OC(=O)[C@@]12CC[C@@](C)(C(=O)O1)C2(C)C)[C@@H]3OC(=O)[C@@]12CC[C@@](C)(C(=O)O1)C2(C)C`: the selectivity ratio in series [1] is 21; in series [3], 290. Further, the EC50 in series [2] is 1900 nM; in series [5], 140 nM. In series [4], this compound came in with an IC50 of 40000 nM.
As to `CCc1oc2c3c(ccc2c(=O)c1N)OC(C)(C)[C@H](OC(=O)[C@@]12CC[C@@](C)(C(=O)O1)C2(C)C)[C@@H]3OC(=O)[C@@]12CC[C@@](C)(C(=O)O1)C2(C)C`, the selectivity ratio in series [1] is 74; in series [3], 190. The compound further displayed a solubility in series [6] (HPLC grade water, 1 h) of 10.3 µg/mL (≈ 15.5 µM). Besides, the EC50 was found to be 310 nM in series [2] and 120 nM in series [5]. In series [4], this compound showed an IC50 of 23000 nM.
Regarding `CNCc1cc(=O)c2ccc3c(c2o1)[C@@H](OC(=O)[C@@]12CC[C@@](C)(C(=O)O1)C2(C)C)[C@@H](OC(=O)[C@@]12CC[C@@](C)(C(=O)O1)C2(C)C)C(C)(C)O3`, the selectivity ratio was above 43 in series [1] and above 100 in series [3]. The EC50 was found to be 690 nM in series [2] and 290 nM in series [5]. The same compound came in with an IC50 in series [4] above 30000 nM.
On to `CC1(C)Oc2ccc3c(=O)cc(CN4CCOCC4)oc3c2[C@@H](OC(=O)[C@@]23CC[C@@](C)(C(=O)O2)C3(C)C)[C@H]1OC(=O)[C@@]12CC[C@@](C)(C(=O)O1)C2(C)C`, for which the selectivity ratio in series [1] is above 6.3; in series [3], above 14. The half-maximal inhibitory concentration (IC50) in series [4] was above 28000 nM.
As for `CCc1cc(=O)c2c(CC)cc3c(c2o1)[C@@H](OC(=O)[C@@]12CC[C@@](C)(C(=O)O1)C2(C)C)[C@@H](OC(=O)[C@@]12CC[C@@](C)(C(=O)O1)C2(C)C)C(C)(C)O3`, the EC50 stood at 340 nM in series [2] and 250 nM in series [5]. Further, the selectivity ratio in series [3] was above 120. The IC50 in series [4] was above 30000 nM.
`CC1(C)Oc2ccc3c(=O)cc(CC#N)oc3c2[C@@H](OC(=O)[C@@]23CC[C@@](C)(C(=O)O2)C3(C)C)[C@H]1OC(=O)[C@@]12CC[C@@](C)(C(=O)O1)C2(C)C`: the results for the selectivity ratio in series [1] and in series [3] were 12 and 9.4, respectively. Also, the EC50 in series [2] came out at 1400 nM; in series [5], 1800 nM. This compound also displayed an IC50 in series [4] of 17000 nM.
In the same order, the values of `CC1(C)Oc2ccc3c(=O)cc(CBr)oc3c2[C@@H](OC(=O)[C@@]23CC[C@@](C)(C(=O)O2)C3(C)C)[C@H]1OC(=O)[C@@]12CC[C@@](C)(C(=O)O1)C2(C)C` are 3, 3, 560 nM, 550 nM and 1700 nM.
Turning to `CC(Br)c1cc(=O)c2ccc3c(c2o1)[C@@H](OC(=O)[C@@]12CC[C@@](C)(C(=O)O1)C2(C)C)[C@@H](OC(=O)[C@@]12CC[C@@](C)(C(=O)O1)C2(C)C)C(C)(C)O3` (stereo partly specified), 3500 nM corresponded to half-maximal inhibition in series [4] (IC50).
As to `CC1(C)Oc2ccc3c(=O)cc(CNCc4ccncc4)oc3c2[C@@H](OC(=O)[C@@]23CC[C@@](C)(C(=O)O2)C3(C)C)[C@H]1OC(=O)[C@@]12CC[C@@](C)(C(=O)O1)C2(C)C`, the selectivity ratio in series [1] and in series [3] was above 1.3 in each case. This compound returned an IC50 in series [4] above 27000 nM. Further, the EC50 in series [5] came out at 21000 nM.
Take `CCc1cc(=O)c2c(C)cc3c(c2o1)[C@@H](OC(=O)[C@@]12CC[C@@](C)(C(=O)O1)C2(C)C)[C@@H](OC(=O)[C@@]12CC[C@@](C)(C(=O)O1)C2(C)C)C(C)(C)O3`: the figures for the selectivity ratio in series [1] and in series [3] were 200 and 110, respectively. The EC50 in series [2] is 54 nM; in series [5], 100 nM. Besides, inhibition in series [4] was half-maximal at 11000 nM (IC50).
The corresponding values for `CCc1oc2c3c(ccc2c(=O)c1NC)OC(C)(C)[C@H](OC(=O)[C@@]12CC[C@@](C)(C(=O)O1)C2(C)C)[C@@H]3OC(=O)[C@@]12CC[C@@](C)(C(=O)O1)C2(C)C` are 29, 73, 1100 nM, 440 nM and 32000 nM.
On to `CC(Br)(Br)c1cc(=O)c2ccc3c(c2o1)[C@@H](OC(=O)[C@@]12CC[C@@](C)(C(=O)O1)C2(C)C)[C@@H](OC(=O)[C@@]12CC[C@@](C)(C(=O)O1)C2(C)C)C(C)(C)O3`, for which the selectivity ratio stood at 4 in series [1] and 1.8 in series [3]. In addition, the values for the EC50 in series [2] and in series [5] were 450 nM and 1000 nM, respectively. Further, the IC50 in series [4] worked out at 1800 nM.
In the same order, the values of `Cc1oc2c3c(ccc2c(=O)c1N)OC(C)(C)[C@H](OC(=O)[C@@]12CC[C@@](C)(C(=O)O1)C2(C)C)[C@@H]3OC(=O)[C@@]12CC[C@@](C)(C(=O)O1)C2(C)C` are 68, 130, 470 nM, 250 nM and 32000 nM.
In the same order, the values of `CNc1c(C)oc2c3c(ccc2c1=O)OC(C)(C)[C@H](OC(=O)[C@@]12CC[C@@](C)(C(=O)O1)C2(C)C)[C@@H]3OC(=O)[C@@]12CC[C@@](C)(C(=O)O1)C2(C)C` are above 130, above 200, 450 nM, 300 nM and above 60000 nM.
The compound `CN(C)CCCN1CCN(Cc2cc(=O)c3ccc4c(c3o2)[C@@H](OC(=O)[C@@]23CC[C@@](C)(C(=O)O2)C3(C)C)[C@@H](OC(=O)[C@@]23CC[C@@](C)(C(=O)O2)C3(C)C)C(C)(C)O4)CC1` gave an IC50 in series [4] of 17000 nM.
